One block for each compound: values may come before it. Calls of active or inactive are those of the source. The rule behind the calls is not given here.
Key:
Type in all cases: cell-based
[1] = target: T1, Peroxisome proliferator-activated receptor gamma (Mus musculus) (UniProt P37238); assay: Agonist activity at PPARgamma in LPS-stimulated mouse RAW264.7 cells assessed as inhibition of NF-kappaB signaling by measuring reduction in IL-6 mRNA level at 50 uM pretreated with compound for 1 hr followed by LPS stimulation for 6 hrs by RT-PCR analysis relative to control
T1 sequence (whole entry): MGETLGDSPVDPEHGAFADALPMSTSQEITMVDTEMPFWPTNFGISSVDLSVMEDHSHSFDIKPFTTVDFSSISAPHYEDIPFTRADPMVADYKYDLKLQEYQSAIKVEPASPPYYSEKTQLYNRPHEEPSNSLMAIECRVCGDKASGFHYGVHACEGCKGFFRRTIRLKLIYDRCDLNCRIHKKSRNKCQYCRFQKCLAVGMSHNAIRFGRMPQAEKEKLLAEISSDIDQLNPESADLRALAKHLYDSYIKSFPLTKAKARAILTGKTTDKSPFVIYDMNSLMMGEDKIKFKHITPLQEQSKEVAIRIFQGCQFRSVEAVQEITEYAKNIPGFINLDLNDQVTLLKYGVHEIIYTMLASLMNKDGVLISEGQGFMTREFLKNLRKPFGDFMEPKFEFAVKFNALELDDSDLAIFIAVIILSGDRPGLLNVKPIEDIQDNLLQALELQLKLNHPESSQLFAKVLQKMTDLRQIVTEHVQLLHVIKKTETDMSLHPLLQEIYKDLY
Procedure, shortened: (§1)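 Trizol RNA, M-MLV cDNA, 27-cycle PCR, agarose gel with ethidium bromide stain; GAPDH as internal control. Three independent experiments.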

[2] = target: T1, Peroxisome proliferator-activated receptor gamma (Mus musculus); assay: Agonist activity at PPARgamma in LPS-stimulated mouse RAW264.7 cells assessed as inhibition of NF-kappaB signaling by measuring reduction in IL-1beta mRNA level pretreated with compound for 1 hr followed by LPS stimulation for 6 hrs by RT-PCR analysis; procedure, shortened: as §1
[3] = target: T1, Peroxisome proliferator-activated receptor gamma (Mus musculus); assay: Agonist activity at PPARgamma in LPS-stimulated mouse RAW264.7 cells assessed as inhibition of NF-kappaB signaling by measuring reduction in IL-1beta mRNA level at 50 uM pretreated with compound for 1 hr followed by LPS stimulation for 6 hrs by RT-PCR analysis relative to control; procedure, shortened: as §1
[4] = target: T2, Peroxisome proliferator-activated receptor gamma (Homo sapiens) (UniProt P37231); assay: Agonist activity at full length human flag-tagged PPARgamma1 […] expressed in rat Ac2F cells coexpressing PPRE-X3-TK after 6 hrs by one-glo luciferase reporter gene assay
T2 sequence (whole entry): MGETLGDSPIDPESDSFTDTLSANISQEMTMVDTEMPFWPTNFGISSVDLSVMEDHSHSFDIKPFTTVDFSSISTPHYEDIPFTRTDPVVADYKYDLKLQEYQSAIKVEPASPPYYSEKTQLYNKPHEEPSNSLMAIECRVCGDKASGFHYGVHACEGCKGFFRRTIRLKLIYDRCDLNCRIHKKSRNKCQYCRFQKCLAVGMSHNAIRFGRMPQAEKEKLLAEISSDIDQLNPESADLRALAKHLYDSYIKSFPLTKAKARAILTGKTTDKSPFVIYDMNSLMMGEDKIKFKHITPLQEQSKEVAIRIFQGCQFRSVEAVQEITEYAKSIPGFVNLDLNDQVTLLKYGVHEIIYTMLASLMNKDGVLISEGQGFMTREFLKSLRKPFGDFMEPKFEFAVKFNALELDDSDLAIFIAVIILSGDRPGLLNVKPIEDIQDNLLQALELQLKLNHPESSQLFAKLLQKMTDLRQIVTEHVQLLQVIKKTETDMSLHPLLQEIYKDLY
Procedure, shortened: (§2)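 Rat Ac2F cells at 70–80% confluence transfected by Lipofectamine 2000 with PPRE-X3-TK-luc (1 μg/well) plus pFlag-PPAR-γ1 or pcDNA3 (0.1 μg/well), 4 h, then 10 h in complete medium. Compound (5, 10, 20 μM) or rosiglitazone 5 μM added for 6 h in serum-free medium; ONE-Glo luminescence as fold of control, n = 3.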

[5] = target: T1, Peroxisome proliferator-activated receptor gamma (Mus musculus); assay: Agonist activity at PPARgamma in LPS-stimulated mouse RAW264.7 cells assessed as inhibition of NF-kappaB signaling by measuring reduction in NO production pretreated with compound for 1 hr followed by LPS stimulation measured after 24 hrs by Griess assay
Procedure, shortened: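 Supernatant mixed 1:1 with Griess reagent, 20 min at 37 °C in the dark, A520; nitrite quantified against 0–100 μM sodium nitrite standards.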

[6] = target: T1, Peroxisome proliferator-activated receptor gamma (Mus musculus); assay: Agonist activity at PPARgamma in LPS-stimulated mouse RAW264.7 cells assessed as inhibition of NF-kappaB signaling by measuring reduction in IL-6 production pretreated with compound for 1 hr followed by LPS stimulation measured after 24 hrs by ELISA
[7] = target: T1, Peroxisome proliferator-activated receptor gamma (Mus musculus); assay: Agonist activity at PPARgamma in mouse RAW264.7 cells assessed as increase in protein expression level in nuclear fractions at 30 uM after 24 hrs by Western blot assay relative to control
Procedure, shortened: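 Treated RAW 264.7 cells at 10 or 30 μM for 24 h, with rosiglitazone 10 or 30 μM as comparator. Nuclear fractions isolated by NE-PER extraction, protein by BCA, PPAR-γ by Western blot normalized to nuclear TFIIB; three independent experiments.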

[8] = target: T1, Peroxisome proliferator-activated receptor gamma (Mus musculus); assay: Agonist activity at PPARgamma in LPS-stimulated mouse RAW264.7 cells assessed as inhibition of NF-kappaB signaling by measuring reduction in TNFalpha production pretreated with compound for 1 hr followed by LPS stimulation measured after 3 hrs by ELISA
[9] = target: T1, Peroxisome proliferator-activated receptor gamma (Mus musculus); assay: Agonist activity at PPARgamma in LPS-stimulated mouse RAW264.7 cells assessed as inhibition of NF-kappaB signaling by measuring reduction in COX2 mRNA level pretreated with compound for 1 hr followed by LPS stimulation for 6 hrs by RT-PCR analysis; procedure, shortened: as §1
[10] = target: T1, Peroxisome proliferator-activated receptor gamma (Mus musculus); assay: Agonist activity at PPARgamma in LPS-stimulated mouse RAW264.7 cells assessed as inhibition of NF-kappaB p65 phosphorylation pretreated with compound for 1 hr followed by LPS stimulation for 30 mins by Western blot assay
Procedure, shortened: (§3)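 For the antagonist arm, GW9662 (10 μM) was added 1 h before. Phospho-p65 read by Western blot on 10% SDS-PAGE, β-actin reference; three independent experiments.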

[11] = target: T1, Peroxisome proliferator-activated receptor gamma (Mus musculus); assay: Agonist activity at PPARgamma in LPS-stimulated mouse RAW264.7 cells assessed as inhibition of NF-kappaB signaling by measuring reduction in iNOS protein level pretreated with compound for 1 hr followed by LPS stimulation measured after 24 hrs by Western blot analysis
[12] = Cytotoxicity against rat Ac2F cells assessed as reduction in cell viability up to 50 uM after 24 hrs by WST assay
Procedure, shortened: (§4)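 Cells in high-glucose DMEM/10% heat-inactivated FBS with penicillin-streptomycin at 37 °C, 5% CO2; seeded 12 h, then exposed to compound for 24 h. WST reagent 1 h at 37 °C, absorbance at 450 nm.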

[13] = target: T1, Peroxisome proliferator-activated receptor gamma (Mus musculus); assay: Agonist activity at PPARgamma in LPS-stimulated mouse RAW264.7 cells assessed as inhibition of NF-kappaB p65 phosphorylation at 30 uM pretreated with compound for 1 hr followed by LPS stimulation for 30 mins in presence of PPARgamma antagonist GW9662 by Western blot assay; procedure, shortened: as §3
RAW264.7 = assay: Cytotoxicity against mouse RAW264.7 cells assessed as reduction in cell viability up to 50 uM after 24 hrs by WST assay; settings: raw264.7, 24 h; procedure, shortened: as §4
[14] = target: T1, Peroxisome proliferator-activated receptor gamma (Mus musculus); assay: Agonist activity at PPARgamma in LPS-stimulated mouse RAW264.7 cells assessed as inhibition of NF-kappaB signaling by measuring reduction in iNOS mRNA level at 50 uM pretreated with compound for 1 hr followed by LPS stimulation for 6 hrs by RT-PCR analysis relative to control; procedure, shortened: as §1
[15] = target: T1, Peroxisome proliferator-activated receptor gamma (Mus musculus); assay: Agonist activity at PPARgamma in LPS-stimulated mouse RAW264.7 cells assessed as inhibition of NF-kappaB signaling by measuring reduction in TNFalpha mRNA level pretreated with compound for 1 hr followed by LPS stimulation for 6 hrs by RT-PCR analysis; procedure, shortened: as §1
[16] = target: T2, Peroxisome proliferator-activated receptor gamma (Homo sapiens); assay: Agonist activity at full length human flag-tagged PPARgamma1 […] expressed in rat Ac2F cells coexpressing PPRE-X3-TK at 20 uM after 6 hrs by one-glo luciferase reporter gene assay relative to control; procedure, shortened: as §2
[17] = target: T1, Peroxisome proliferator-activated receptor gamma (Mus musculus); assay: Agonist activity at PPARgamma in LPS-stimulated mouse RAW264.7 cells assessed as inhibition of NF-kappaB signaling by measuring reduction in IL-1beta production pretreated with compound for 1 hr followed by LPS stimulation measured after 24 hrs by ELISA
[18] = target: T1, Peroxisome proliferator-activated receptor gamma (Mus musculus); assay: Agonist activity at PPARgamma in LPS-stimulated mouse RAW264.7 cells assessed as inhibition of NF-kappaB signaling by measuring reduction in TNFalpha mRNA level at 50 uM pretreated with compound for 1 hr followed by LPS stimulation for 6 hrs by RT-PCR analysis relative to control; procedure, shortened: as §1
[19] = target: T1, Peroxisome proliferator-activated receptor gamma (Mus musculus); assay: Agonist activity at PPARgamma in LPS-stimulated mouse RAW264.7 cells assessed as inhibition of NF-kappaB p65 phosphorylation at 30 uM pretreated with compound for 1 hr followed by LPS stimulation for 30 mins by Western blot assay relative to control; procedure, shortened: as §3
[20] = target: T1, Peroxisome proliferator-activated receptor gamma (Mus musculus); assay: Agonist activity at PPARgamma in LPS-stimulated mouse RAW264.7 cells assessed as inhibition of NF-kappaB signaling by measuring reduction in COX2 mRNA level at 50 uM pretreated with compound for 1 hr followed by LPS stimulation for 6 hrs by RT-PCR analysis relative to control; procedure, shortened: as §1
[21] = target: T1, Peroxisome proliferator-activated receptor gamma (Mus musculus); assay: Agonist activity at PPARgamma in LPS-stimulated mouse RAW264.7 cells assessed as inhibition of NF-kappaB signaling by measuring reduction in COX2 protein level pretreated with compound for 1 hr followed by LPS stimulation measured after 24 hrs by Western blot analysis
[22] = target: T1, Peroxisome proliferator-activated receptor gamma (Mus musculus); assay: Agonist activity at PPARgamma in LPS-stimulated mouse RAW264.7 cells assessed as inhibition of NF-kappaB signaling by measuring reduction in iNOS mRNA level pretreated with compound for 1 hr followed by LPS stimulation for 6 hrs by RT-PCR analysis; procedure, shortened: as §1
[23] = target: T1, Peroxisome proliferator-activated receptor gamma (Mus musculus); assay: Agonist activity at PPARgamma in LPS-stimulated mouse RAW264.7 cells assessed as inhibition of NF-kappaB signaling by measuring reduction in IL-6 mRNA level pretreated with compound for 1 hr followed by LPS stimulation for 6 hrs by RT-PCR analysis; procedure, shortened: as §1

fold change (FC) [1]: 5
inhibition [2]: Dose-dependent effect
fold change (FC) [3]: 2.5
Activity [4]: Dose-dependent effect
inhibition [5]: Dose-dependent effect
inhibition [6]: Dose-dependent effect
fold change (FC) [7]: 1.8
inhibition [8]: Dose-dependent effect
inhibition [9]: Dose-dependent effect
inhibition [10]: Dose-dependent effect
inhibition [11]: Dose-dependent effect
inhibition [13]: inactive
fold change (FC) [14]: 5
inhibition [15]: Dose-dependent effect
fold change (FC) [16]: 3
inhibition [17]: Dose-dependent effect
fold change (FC) [18]: 2
fold change (FC) [19]: 2.8
fold change (FC) [20]: 2
inhibition [21]: Dose-dependent effect
inhibition [22]: Dose-dependent effect
inhibition [23]: Dose-dependent effect
Structure (SMILES): COC(=O)CC/C(C)=C/CC/C(C)=C/Cc1cc(O)c(C)cc1O
Activity [12]: Non-Toxic
Activity (RAW264.7): Non-Toxic

fold change (FC) [7]: 2.3
Structure (SMILES): CN(CCOc1ccc(CC2SC(=O)NC2=O)cc1)c1ccccn1 (stereo not given)

— ChEMBL document CHEMBL4138282, “An Anti-Inflammatory PPAR-γ Agonist from the Jellyfish-Derived Fungus Penicillium chrysogenum J08NF-4” (J Nat Prod, 2018)
